Experimental data: ChEMBL document CHEMBL3739331, “Synthesis and Bioactivities of Kanamycin B-Derived Cationic Amphiphiles” (J Med Chem, 2015)
In brackets after ≈: the same amount, converted by molar mass. Activity calls are given as the source filed them. No cut-off for these calls is given here.

Tests used:
[1] = test system: Klebsiella pneumoniae; assay: Antibacterial activity against Klebsiella pneumoniae ATCC 27736 by microdilution method; type: functional
Outline: (§1)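 Broth microdilution MIC against the named bacterial strain, reported in μg/mL; each determination run at least in duplicate.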

[2] = Activity of AAC(3)-4 (unknown origin) assessed as compound acetylation activity by Ellman's method
[3] = test system: Bacillus subtilis; assay: Antibacterial activity against Bacillus subtilis 168 by microdilution method; type: functional; settings: subsp. subtilis str. 168; outline: as §1
[4] = test system: Listeria monocytogenes; assay: Antibacterial activity against Listeria monocytogenes ATCC 19115 by microdilution method; type: functional; outline: as §1
[5] = test system: Staphylococcus aureus; assay: Antibacterial activity against methicillin-resistant Staphylococcus aureus by microdilution method; type: functional
Outline: (§2)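 Broth microdilution MIC, in μg/mL, against a panel of Gram-positive and Gram-negative strains. Run at least in duplicate.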

[6] = test system: Staphylococcus aureus; assay: Antibacterial activity against Staphylococcus aureus ATCC 29213 by microdilution method; type: functional; outline: as §1
[7] = test system: Staphylococcus aureus; assay: Antibacterial activity against Staphylococcus aureus NRS382 (USA 100) by microdilution method; type: functional; outline: as §1
[8] = test system: Staphylococcus aureus; assay: Antibacterial activity against Staphylococcus aureus NRS383 (USA 200) by microdilution method; type: functional; outline: as §1
[9] = test system: Staphylococcus aureus; assay: Antibacterial activity against Staphylococcus aureus NRS385 (USA 300) by microdilution method; type: functional; outline: as §2
[10] = test system: Staphylococcus aureus; assay: Antibacterial activity against Staphylococcus aureus NRS22 (USA 600) by microdilution method; type: functional; outline: as §1
[11] = test system: Staphylococcus epidermidis; assay: Antibacterial activity against Staphylococcus epidermidis ATCC 12228 by microdilution method; type: functional; outline: as §1
[12] = test system: Enterococcus; assay: Antibacterial activity against vancomycin-resistant Enterococcus by microdilution method; type: functional; outline: as §2
[13] = test system: Acinetobacter baumannii; assay: Antibacterial activity against Acinetobacter baumannii ATCC 19606 by microdilution method; type: functional; outline: as §1
[14] = test system: Enterobacter cloacae; assay: Antibacterial activity against Enterobacter cloacae ATCC 13047 by microdilution method; type: functional; outline: as §1
[15] = test system: Escherichia coli; assay: Antibacterial activity against Escherichia coli MC1061 by microdilution method; type: functional; outline: as §2
[16] = test system: Pseudomonas aeruginosa; assay: Antibacterial activity against Pseudomonas aeruginosa ATCC 27853 by microdilution method; type: functional; outline: as §1
[17] = test system: Salmonella enterica; assay: Antibacterial activity against Salmonella enterica ATCC 14028 by microdilution method; type: functional; outline: as §1
[18] = test system: Bacillus subtilis subsp. subtilis str. 168; assay: Activity of Bacillus subtilis 168 APH(2'')-1a assessed as compound phosphorylation activity by Ellman's method
[19] = Activity of AAC(6')-1e/APH(2'')-1a (unknown origin) assessed as compound acetylation activity by Ellman's method
[20] = test system: Serratia marcescens; assay: Activity of Serratia marcescens AAC(6')-2d assessed as compound acetylation activity by Ellman's method
[21] = test system: Mycobacterium tuberculosis; assay: Activity of Mycobacterium tuberculosis AAC(2')-1c assessed as compound acetylation activity by Ellman's method
[22] = test system: Mycobacterium tuberculosis; assay: Activity of Mycobacterium tuberculosis Eis assessed as compound acetylation activity by Ellman's method
[23] = test system: Candida albicans; assay: Antifungal activity against azole-resistant Candida albicans ATCC 10231 after 48 hrs by microbroth dilution method; type: functional; settings: ATCC 10231, 48 h
Outline: (§3)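 Yeast MIC by broth microdilution, run in duplicate. The aminoglycoside compounds are read as MIC-0 (complete inhibition). Azoles are read as MIC-2 (50% inhibition).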

[24] = test system: Candida albicans; assay: Antifungal activity against azole-resistant Candida albicans ATCC 64124 after 48 hrs by microbroth dilution method; type: functional; settings: ATCC 64124, 48 h; outline: as §3
[25] = test system: Candida albicans; assay: Antifungal activity against azole-susceptible Candida albicans ATCC MYA-2876 after 48 hrs by microbroth dilution method; type: functional; settings: ATCC MYA-2876, 48 h; outline: as §3
[26] = test system: Candida albicans; assay: Antifungal activity against azole-resistant Candida albicans ATCC 90819 after 48 hrs by microbroth dilution method; type: functional; settings: ATCC 90819, 48 h; outline: as §3
[27] = test system: Candida albicans; assay: Antifungal activity against azole-susceptible Candida albicans ATCC MYA-2310 after 48 hrs by microbroth dilution method; type: functional; settings: ATCC MYA-2310, 48 h; outline: as §3
[28] = test system: Candida albicans; assay: Antifungal activity against azole-resistant Candida albicans MYA-1237 after 48 hrs by microbroth dilution method; type: functional; settings: MYA-1237, 48 h; outline: as §3
[29] = test system: Candida albicans; assay: Antifungal activity against azole-resistant Candida albicans MYA-1003 after 48 hrs by microbroth dilution method; type: functional; settings: MYA-1003, 48 h; outline: as §3
[30] = test system: Aspergillus nidulans; assay: Antifungal activity against Aspergillus nidulans ATCC 38163 after 48 hrs by microbroth dilution method; type: functional; settings: ATCC 38163, 48 h
Outline: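 Filamentous fungus MIC by broth microdilution, run in duplicate. All compounds are read as MIC-0 (complete inhibition).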

[31] = test system: Candida albicans; assay: Antifungal activity against azole-resistant Candida albicans ATCC 64124 at sub-MIC measured over 24 hrs by time-kill assay; type: functional, organism-based
Outline: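 Time-kill assay on C. albicans ATCC 64124 cultures exposed to test compound at 1/2 MIC, MIC and higher concentrations. Amphotericin B at 1 μg/mL and a no-drug culture serve as controls. CFU are counted at intervals over 24 h.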

[32] = Hemolytic activity against mouse RBC at 100 to 500 ug/ml after 60 mins; type: ADME, cell-based; settings: erythrocyte, 1 h

Structure (SMILES)	MIC [1] [µg/mL]	Activity [2]	MIC [3] [µg/mL]	MIC [4] [µg/mL]	MIC [5] [µg/mL]	MIC [6] [µg/mL]	MIC [7] [µg/mL]	MIC [8] [µg/mL]	MIC [9] [µg/mL]	MIC [10] [µg/mL]	MIC [11] [µg/mL]	MIC [12] [µg/mL]	MIC [13] [µg/mL]	MIC [14] [µg/mL]	MIC [15] [µg/mL]	MIC [16] [µg/mL]	MIC [17] [µg/mL]	Activity [18]	Activity [19]	MIC [30] [µg/mL]	further results
CCCCCCCCCCCCS(=O)(=O)C[C@@H]1O[C@@H](O[C@@H]2[C@@H](O)[C@H](O[C@@H]3O[C@@H](CN)[C@H](O)[C@@H](O)[C@@H]3N)[C@@H](N)C[C@H]2N)[C@@H](O)[C@H](N)[C@H]1O (stereo in doubt)	128 (≈ 183 µM)	inactive	> 128	4 (≈ 5.72 µM)	64 (≈ 91.4 µM)	128 (≈ 183 µM)	64 (≈ 91.4 µM)	32 (≈ 45.7 µM)	64 (≈ 91.4 µM)	32 (≈ 45.7 µM)	> 128	32 (≈ 45.7 µM)	128 (≈ 183 µM)	> 128	> 128	16 (≈ 22.9 µM)	64 (≈ 91.4 µM)	inactive	inactive	3.9 (≈ 5.57 µM)	Activity [20]: inactive; Activity [21]: inactive; Activity [22]: inactive; MIC [23]: 31.2 µg/mL (≈ 44.6 µM); MIC [24]: 31.2 µg/mL (≈ 44.6 µM); MIC [25]: 31.2 µg/mL (≈ 44.6 µM); MIC [26]: 62.5 µg/mL (≈ 89.3 µM); MIC [27]: 62.5 µg/mL (≈ 89.3 µM); MIC [28]: 62.5 µg/mL (≈ 89.3 µM); MIC [29]: 62.5 µg/mL (≈ 89.3 µM)
CCCCCCCCSC[C@H]1O[C@H](O[C@@H]2[C@@H](O)[C@H](O[C@H]3O[C@H](CN)[C@@H](O)C[C@H]3N)[C@@H](N)C[C@H]2N)[C@H](O)[C@@H](N)[C@@H]1O																				125 (≈ 210 µM)	
CCCCCCCCCCSC[C@H]1O[C@H](O[C@@H]2[C@@H](O)[C@H](O[C@H]3O[C@H](CN)[C@@H](O)C[C@H]3N)[C@@H](N)C[C@H]2N)[C@H](O)[C@@H](N)[C@@H]1O																				62.5 (≈ 100 µM)	
CCCCCCCCCCCCCCS(=O)(=O)C[C@@H]1O[C@@H](O[C@@H]2[C@@H](O)[C@H](O[C@@H]3O[C@@H](CN)[C@H](O)[C@@H](O)[C@@H]3N)[C@@H](N)C[C@H]2N)[C@@H](O)[C@H](N)[C@H]1O (stereo in doubt)	> 128	inactive	> 128	2 (≈ 2.75 µM)	128 (≈ 176 µM)	128 (≈ 176 µM)	64 (≈ 87.9 µM)	128 (≈ 176 µM)	128 (≈ 176 µM)	64 (≈ 87.9 µM)	> 128	32 (≈ 44 µM)	> 128	> 128	> 128	32 (≈ 44 µM)	128 (≈ 176 µM)	inactive	inactive	1.95 (≈ 2.68 µM)	Activity [20]: inactive; Activity [21]: inactive; Activity [22]: inactive; MIC [23]: 3.9 µg/mL (≈ 5.36 µM); MIC [24]: 3.9 µg/mL (≈ 5.36 µM); MIC [25]: 3.9 µg/mL (≈ 5.36 µM); MIC [26]: 7.8 µg/mL (≈ 10.7 µM); MIC [27]: 7.8 µg/mL (≈ 10.7 µM); MIC [28]: 7.8 µg/mL (≈ 10.7 µM); MIC [29]: 7.8 µg/mL (≈ 10.7 µM)
OC(Cn1cncn1)(Cn1cncn1)c1ccc(F)cc1F [FLUCONAZOLE]																				> 62.5	MIC50 [23]: 62.5 µg/mL (≈ 204 µM); MIC50 [24]: 125 µg/mL (≈ 408 µM); MIC50 [25]: 15.6 µg/mL (≈ 50.9 µM); MIC50 [26]: > 125 µg/mL; MIC50 [27]: > 125 µg/mL; MIC50 [28]: 62.5 µg/mL (≈ 204 µM); MIC50 [29]: 62.5 µg/mL (≈ 204 µM)
C[C@@H]1[C@H](O)[C@@H](C)/C=C/C=C/C=C/C=C/C=C/C=C/C=C/[C@H](O[C@@H]2O[C@H](C)[C@@H](O)[C@H](N)[C@@H]2O)C[C@@H]2O[C@](O)(C[C@@H](O)C[C@@H](O)[C@H](O)CC[C@@H](O)C[C@@H](O)CC(=O)O[C@H]1C)C[C@H](O)[C@H]2C(=O)O [AMPHOTERICIN B]																					Activity [31]: Active; Activity [32]: Toxic
